Data as given in article PMC3662472 (Basic research in cardiology, 2012).
Entries after “also recorded” stand apart in the source; their conditions may differ. Read-outs that look alike come from different tables or passages of the source. Ends that are not written are not given here.

Key:
[1] = system: porcine Cx43 gene gja1 / Cx43 expression; test: Cx43 expression; type: cell-based; conditions: cultured pig ventricular cardiomyocytes
[2] = system: Cx43 hemichannels (cultured pig ventricular cardiomyocytes); type: cell-based; conditions: Vm +70 mV, siCx43 n = 9, siCx43scr n = 6, MOCK n = 3, ***P < 0.001 siCx43 versus MOCK and siCx43scr
[3] = molecular target: Cx43 hemichannels (HeLa-Cx43 cells) (Mus musculus, UniProt P23242); type: cell-based; conditions: for Qm (% normalized to average before peptide addition), time course: repeated Vm steps to +70 mV, n = 3; for Qm versus control / HC-mediated unitary events: concentration not given; for Qm versus control: Vm +70 mV (30 s); for Qm at steady state (reduction to, % of value before peptide): n = 5
Summary of the method: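 HeLa cells stably express mouse Cx43 from a CMV vector and are kept in DMEM with 20 % FBS, 2 mM glutamine and 1 μg/mL puromycin. In whole-cell clamp (1–3 MΩ pipettes, pH 7.2, 50 nM Ca2+, 1 kHz filter), peptide is pre-incubated 30 min or added during recording. Qm is integrated unitary current over each step, normalized to pre-peptide or […] control. Mean ± SEM, ANOVA/Bonferroni or t test.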

[4] = system: Cx43 hemichannels (pig ventricular cardiomyocytes); test: Unitary hemichannel currents in isolated pig left ventricular cardiomyocytes; type: cell-based; conditions: Vm −70 to +80 mV
[5] = system: Panx1 HCs; conditions: 20 μM; ref [6]; cited from earlier work
[6] = scrambled peptide, Vm +70 mV, HeLa-Cx43

Cx43 hemichannels (HeLa-Cx43 cells), sequence (P23242 whole entry): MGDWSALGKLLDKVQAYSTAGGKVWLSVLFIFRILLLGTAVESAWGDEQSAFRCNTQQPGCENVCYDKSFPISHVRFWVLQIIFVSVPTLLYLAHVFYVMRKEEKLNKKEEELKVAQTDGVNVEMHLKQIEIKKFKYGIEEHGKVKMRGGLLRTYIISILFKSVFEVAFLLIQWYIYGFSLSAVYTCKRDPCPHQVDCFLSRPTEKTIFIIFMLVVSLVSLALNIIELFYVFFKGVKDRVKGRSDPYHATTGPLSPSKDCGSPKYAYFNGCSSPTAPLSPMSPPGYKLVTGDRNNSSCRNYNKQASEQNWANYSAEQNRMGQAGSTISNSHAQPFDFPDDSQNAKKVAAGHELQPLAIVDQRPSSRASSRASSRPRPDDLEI

Compound: 5′-AGAGAUACGAACAAGAGAG-3′ [siCx43^scr]
- effect on Cx43 expression ([1]; scrambled siRNA): no effect
- Cx43 HC unitary current activity (Qm) [2]: no effect

Compound: 5′-GAAAGAGGAGGAACUCAAA-dTdT-3′ [siCx43]
- Cx43 expression, % of control (MOCK) ([1]; *P < 0.05 versus siCx43scr and MOCK): 50%
- Cx43 expression knockdown ([1]; siRNA 24 h): ~ 50%
- Cx43 HC unitary current activity (Qm) ([2]; listed as siRNA directed against Cx43): significantly inhibited

Compound: CC1(C)[C@@H](OC(=O)CCC(=O)O)CC[C@]2(C)[C@H]3C(=O)C=C4[C@@H]5C[C@@](C)(C(=O)O)CC[C@]5(C)CC[C@@]4(C)[C@]3(C)CC[C@@H]12 [carbenoxolone]
- unitary current activity ([3]; 100 μM, Vm = +70 mV, HeLa-Cx43): rapidly disappeared
- unitary current events in cardiomyocytes ([4]; 20 μM): not influenced; also recorded: not affected
- unitary current events in cardiomyocytes ([4]; 20 μM, listed as Carbenoxolone): no effect
- unitary current events in cardiomyocytes ([4]; 100 μM): acted inhibitory; also recorded: clearly inhibited the currents
- block of Panx1 HCs [5]: known to block Panx1 HCs

Compound: PSFDSRHCIVKYV [SGap26]
- inhibition of Qm at 1 mM ([3]; 1 mM, Vm +70 mV, HeLa-Cx43): strong inhibition
- inhibitory effect on Qm over concentration range ([3]; concentration range at which Gap26 displayed inhibition): did not exhibit inhibitory effects
- Qm (% normalized to average before peptide addition), time course [3]: around 100%
- Qm versus control ([3]; scrambled peptide, HeLa-Cx43): not different from control
- HC-mediated unitary events [3, 6]: did not reveal any inhibition
- Qm decay over time ([3]; time course, Vm steps to +70 mV, scrambled peptide): did not cause any Qm decay

Compound: SRPTEKTIFII [Gap27, SRPTEKTIFII]
- IC50 [3]: ~161 µM
- Qm at steady state (reduction to, % of value before peptide) ([3]; 300 μM, Vm steps to +70 mV, **P < 0.01 versus SGap27): ~ 15%

Compound: TFEPIRISITK [SGap27]
- effect on Qm versus concentration ([3]; concentration dependence, Vm +70 mV, HeLa-Cx43): did not affect Qm unless it was applied at 1 mM concentration
- Qm (% normalized to average before peptide addition), time course [3]: around 100%
- Qm versus control ([3]; scrambled peptide, HeLa-Cx43): not different from control
- HC-mediated unitary events [3, 6]: did not reveal any inhibition

Compound: VCYDKSFPISHVR [Gap26, VCYDKSFPISHVR]
- IC50 [3]: ~81 µM
- Qm at steady state (reduction to, % of value before peptide) ([3]; 250 μM, Vm steps −30 to +70 mV, *P < 0.05 versus SGap26): ~ 35%
